Data set [1] can be described thus: Anti-bovine viral diarrhoea virus activity relative to ribavirin. Type of data set: functional, Bos taurus.
A short description of data set [2]: Ratio of cytotoxicity to anti BVDV activity of the compound. Also noted: species or system Bos taurus. The settings on record: cattle; for selectivity ratio: read-out: CC50/EC50.
Data set [3] is described as follows: Anti BVDV activity in MDBK (Madin-darby bovine kidney) cells. Type of data set: functional, Bos taurus. A digest of the protocol: (§1)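 MDBK cells in DMEM with 10% heat-inactivated horse serum, penicillin and streptomycin, seeded at 5 × 10^5 cells/ml and incubated overnight at 37 °C. Infected with about 100 focus forming units of BVDV (nose strain) in the presence of graded compound concentrations for 24 h. Monolayers washed with PBS, overlaid with medium containing bactoagar, incubated a further 24 h. Viral foci counted microscopically.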

Data set [4] can be described thus: Cytotoxicity in MDBK (Madin-darby bovine kidney) cells. Type of data set: cell-based, Bos taurus. The settings on record: cattle. A digest of the protocol: (§2)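 Cell viability assay: MDBK cells at 2 × 10^4 per well, cultured with graded compound concentrations at 37 °C for 3 days. Viable cells measured colorimetrically with a water-soluble tetrazolium dye.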
The species entered for data set [5] is Bos taurus. Nature of the data set: Anti BVDV activity relative to ribavirin. Type of data set: functional.
Data set [6] can be described thus: Anti BVDV activity in MDBK (Madin-darby bovine kidney) cells (Ribavirin EC50 0.61 and CC50 90.2). Type of data set: functional, Bos taurus. A digest of the protocol:
as §1

Data set [7] is described as follows: Cytotoxicity in MDBK (Madin-darby bovine kidney) cells (Ribavirin EC50 0.61 and CC50 90.2). Format: cell-based, Bos taurus. The settings on record: cattle. A digest of the protocol: as §2
For data set [8], the species on record is Bos taurus. Put plainly: Anti BVDV activity relative to ribavirin (Ribavirin EC50 0.61 and CC50 90.2). Type of data set: functional.
The species entered for data set [9] is Bos taurus. Put plainly: Anti BVDV activity relative to ribavirin (EC50 1.2 and CC50 >100). Format: functional.
Data set [10] is described as follows: Anti BVDV activity in MDBK (Madin-darby bovine kidney) cells (Ribavirin EC50 1.2 and CC50 >100). Format: functional, Bos taurus. A digest of the protocol: as §1
Data set [11] is described as follows: Cytotoxicity in MDBK (Madin-darby bovine kidney) cells (Ribavirin EC50 1.2 and CC50 >100). Type of data set: cell-based, Bos taurus. The following applies: cattle. A digest of the protocol:
as §2

Several values for one entry are separate records, joined by “and”; a condition that tells them apart may be missing. Equal entries are not always repeated. A value given as a limit tells only on which side of the number the result lay.

In [1], `Cc1cn([C@H]2C[C@H](OC3Sc4ccccc4S3)[C@@H](CO)O2)c(=O)[nH]c1=O` registered an EC50rel of 31.2. Moreover, in data set [2], the selectivity ratio was 1.5. It took 46.8 µM to reach a half-maximal effect in data set [3] (EC50). In addition, the CC50 (in general, the concentration giving 50% cytotoxicity) in [4] was determined as 72.4 µM.
Consider `Nc1ncnc2c1ncn2[C@@H]1O[C@H](CO)C(O)[C@@H]1OC1Sc2ccccc2S1` (stereo partly drawn), for which, in data set [2], the selectivity ratio was found to be 1.89. Also, a half-maximal effect in data set [3] (EC50) was put at 39.2 µM. Half-maximal cytotoxicity in data set [4] (CC50) was put at 74.3 µM. This molecule also returned an EC50rel in [5] of 58.5.
Take `NC(=O)c1ncn([C@@H]2O[C@H](CO)[C@@H](O)[C@H]2O)n1` [RIBAVIRIN]: the EC50rel in [1] and in [5] was 1 each time. Also, the CC50/EC50 in data set [2] is < 150 and > 67. Besides, the EC50 (usually the concentration needed to bring the measured effect to its halfway point) in [3] was 1.5 µM and 0.67 µM. This molecule also had a half-maximal cytotoxic concentration (CC50) in [4] of over 100 µM.
As for `Cc1cn([C@H]2C[C@H](OC3Sc4ccccc4S3)[C@@H](C)O2)c(=O)[nH]c1=O`, the selectivity ratio in data set [2] was found to be 0.93. In [3], the EC50 was found to be 86.7 µM. The CC50 in data set [4] came to 81.3 µM. The molecule also had an EC50rel in data set [5] of 57.8.
Consider `COC(=O)Nc1ccn([C@@H]2O[C@H](CO)C(O)[C@@H]2OC2Sc3ccccc3S2)c(=O)n1` (stereo partly drawn), for which, in data set [6], the EC50 was found to be 50.3 µM. The midpoint of cytotoxicity in data set [7], the CC50, lay at 60.1 µM. In data set [8], this molecule yielded an EC50rel of 82.5. Moreover, the selectivity ratio in data set [2] was determined as 1.19.
In the case of `CSc1ccccc1SCO[C@H]1C[C@H](n2cc(C)c(=O)[nH]c2=O)O[C@@H]1CO`, the selectivity ratio in data set [2] is over 1.1. This molecule returned a concentration giving a half-maximal response (EC50) in data set [3] of 89.6 µM. Moreover, in [4], the CC50 was over 100 µM. Also, the EC50rel in [5] was 59.7.
For `Nc1ncnc2c1ncn2[C@H]1C[C@H](OC2Sc3ccccc3S2)[C@@H](CO)O1` the same measures were 1.1, 63.8 µM, 68.4 µM and 42.5.
In the case of `CSc1ccccc1SCO[C@H]1C[C@H](n2ccc(N)nc2=O)O[C@@H]1CO`, the EC50 in data set [3] was over 100 µM. This molecule yielded a CC50 in data set [4] of over 100 µM.
As to `Nc1ccn([C@H]2C[C@H](OC3Sc4ccccc4S3)[C@@H](CO)O2)c(=O)n1`, the selectivity ratio in [2] came to 1. Moreover, the EC50 in [3] is 69.1 µM. In data set [4], this molecule had a CC50 of 69.7 µM. In [5], this molecule yielded an EC50rel of 46.1.
In the same order, the values of `Nc1nc(O)c2ncn([C@@H]3O[C@H](CO)C(O)[C@@H]3OC3Sc4ccccc4S3)c2n1` (stereo partly drawn) are 5.09, 14.4 µM, 73.2 µM and 21.5.
Molecule `CSc1ccccc1SCO[C@H]1C[C@H](n2cnc3c(N)ncnc32)O[C@@H]1CO` registered an EC50 in data set [3] of over 100 µM. Moreover, the CC50 in [4] is over 100 µM.
The molecule `CSc1ccccc1SCO[C@H]1C[C@H](n2cnc3c(O)nc(N)nc32)O[C@@H]1CO` displayed an EC50 in data set [3] of over 100 µM. Besides, the CC50 in data set [4] was over 100 µM.
For the molecule `O=c1ccn([C@@H]2O[C@H](CO)C(OC3Sc4ccccc4S3)[C@@H]2O)c(=O)[nH]1` (stereo partly drawn), in [2], the selectivity ratio came to 1.46. The EC50 in data set [3] was found to be 50.6 µM. In data set [4], this molecule gave a CC50 of 73.9 µM. This molecule showed an EC50rel in data set [5] of 75.5.
Turning to `Nc1nc(O)c2ncn([C@H]3C[C@H](OC4Sc5ccccc5S4)[C@@H](CO)O3)c2n1`, in data set [2], the selectivity ratio was over 1.3. In [3], this molecule showed an EC50 of 79.4 µM. Further, in data set [4], the CC50 is over 100 µM. This molecule also gave an EC50rel in [5] of 52.9.
On to `OC[C@H]1O[C@@H](n2cnc3c(O)ncnc32)[C@@H](OC2Sc3ccccc3S2)C1O` (stereo partly drawn), for which, in data set [9], the EC50rel is 15.3. The molecule further had a 50% effective concentration (EC50) in [10] of 18.4 µM. Moreover, the CC50 in data set [11] amounted to 59.2 µM. Also, the selectivity ratio in data set [2] was 3.21.
On to `Nc1ccn([C@@H]2O[C@H](CO)C(O)[C@@H]2OC2Sc3ccccc3S2)c(=O)n1` (stereo partly drawn), for which the selectivity ratio in data set [2] amounted to 2.47. Moreover, in data set [3], the midpoint of the response, the EC50, lay at 28.5 µM. This molecule also had a CC50 in data set [4] of 70.4 µM. In data set [5], this molecule gave an EC50rel of 42.5.
In data set [3], `O=c1ccn([C@@H]2O[C@H](CO)C(OC3Sc4ccccc4S3)[C@@H]2OC2Sc3ccccc3S2)c(=O)[nH]1` (stereo partly drawn) registered a concentration giving a half-maximal response (EC50) of under 48 µM. Besides, the CC50 in data set [4] worked out at 48 µM. The molecule further came in with an EC50rel in data set [5] of under 71.7.
On to `O=c1ccn([C@@H]2O[C@H](CO)C(O)[C@@H]2OC2Sc3ccccc3S2)c(=O)[nH]1` (stereo partly drawn), for which the selectivity ratio in data set [2] turned out to be 1.19. This molecule showed an EC50 in data set [3] of 56.7 µM. Besides, the CC50 in [4] is 67.3 µM. Also, the EC50rel in [5] worked out at 84.6.
In [3], `COC1Sc2ccccc2S1` gave a half-maximal effective concentration (EC50) of over 100 µM. Moreover, in [4], the 50% cytotoxic concentration (CC50) was over 100 µM.

For the origin of these results see ChEMBL document CHEMBL1138786, “Synthesis of benzodithiol-2-yl-substituted nucleoside derivatives as lead compounds having anti-bovine viral diarrhea virus activity” (J Med Chem, 2004).
